Published values pooled from the literature.
Lines come from different studies, so protocols differ.
Sample: plasma
Route: oral

SMILES | system | conditions | Cmax
COc1cc(C(=O)NC2CCN(C)CC2)c(F)cc1Nc1ncc(C(F)(F)F)c(Oc2cccc3c2C(=O)N(C)C3)n1 | human | 25 mg, multiple doses, once daily, steady state, patients | 405 nM
Cn1cc(-c2ccc(S(=O)(=O)[C@@H]3C[C@@H](C(=O)NC4(C#N)CC4)N(C(=O)C4(C(F)(F)F)CC4)C3)c(C(F)(F)F)c2)cn1 | human | 100 mg, single dose, fasted, healthy volunteers | 516 ng/mL
CO[C@H]1CC[C@H](N2C(=O)CNc3ncc(-c4ccc(C(C)(C)O)nc4)nc32)CC1 | human | 15 mg, patients | 97.4 ng/mL
CCc1nc2c(C)cc(N3CCN(CC(=O)N4CC(O)C4)CC3)cn2c1N(C)c1nc(-c2ccc(F)cc2)c(C#N)s1 | human | 150 mg, single dose, fed, healthy volunteers | 1400 ng/mL
CCn1c(=O)c(-c2cc(NC(=O)Nc3ccccc3)c(F)cc2Br)cc2cnc(NC)cc21 | human | 150 mg, single dose, patients | 502 ng/mL
CC(C)n1cc(C#N)c2cc(-n3cc(C(=O)O)cn3)ccc21 | human | 200 mg, single dose, fed | 5400 ng/mL
CC(C)(O)c1ccccc1-c1ccc2[nH]c(/C=C/c3ccc(C(F)(F)F)cc3)nc2c1 | male human | 2 mg, single dose, fasted, healthy volunteers | 7.66 ng/mL
COCCOc1cnc2ccn([C@H](C)c3nnc4c(F)cc(-c5cnn(C)c5)cn34)c(=O)c2c1 | human | 300 mg, multiple doses, once daily, patients | 4140 ng/mL
COc1ccc([C@@H]2CN(C(=O)[C@@H](O)CO)C[C@@]2(C)[C@@H](C)O)cc1OC1CN(c2ccc(C)cn2)C1 | human | 1.5 mg, single dose, healthy volunteers | 76.5 ng/mL
